# High-throughput results from PubChem BioAssay.
# HIF activator – HIF pathway transcriptional activation. 0.32% of 300,000 active. U2OS HRE-luciferase reporter, luminescence; normalized: DMSO 0%, desferrioxamine 100%. AID 1910. activation, % at 7.5 µM (by protocol);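 active = mean activation of at least 10% of the iron chelator positive control signal, with at least half of replicates also reaching 10%; inconclusive = mean and replicate majority disagree about reaching 10%; inactive = mean and most replicates under 10%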
# SR-BI uptake up – activators of SR-BI mediated HDL lipid uptake | 0.096% of 320,000 active | AID 504775 | CHO ldlA[mSR-BI] cells, DiI-HDL uptake fluorescence, 3 h; 100 = double the neutral-control signal | activation, % at 12.5 µM;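 active = mean replicate activation of at least 60% and every replicate at or above 60%; inconclusive = mean or all-replicate condition met, but not both; inactive = mean below 60% and not all replicates reaching 60%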;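 also: 0% = median plate neutral-control signal and 100% = twice that signal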
#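 System: CHO ldlA[mSR-BI] cells / Medium: HEPES-buffered (25 mM, pH 7.4) F12 plus 0.5% BSA / Probe or stimulus: labelled HDL, 10 µg/mL / Doses: single compound concentration, delivered by pin transfer / Schedule: 3 h, 37 °C / Measured by: DiI fluorescence, bottom read / Measure: cell-associated DiI fluorescence as measure of HDL uptake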
# FXN GAA850 act – increases GAA850 frataxin promoter reporter activity. HEK293 lucGAA850 FXN promoter luciferase reporter, 24 h; percent of 10 µM SAHA response. activation, % at 6 µM. 0.56% of 360,000 active. AID 540364;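 active = activation above the average of all compounds screened plus 3 SD, cutoff fixed separately per campaign, cut at about 7.5% in these data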;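 also: 0% = DMSO wells and 100% = 10 µM SAHA wells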
# AHR activator – activators of human aryl hydrocarbon receptor | P35869 | AHR-responsive luciferase reporter cells, luminescence | activation, % at 5 µM | 2.5% of 320,000 active | AID 2796; in the data active = activation above about 47%;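 also: 0% = vehicle wells and 100% = reference agonist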
# ABCB6 inh 2 – human ABCB6 transporter inhibition; 0.19% of 360,000 active; fluorescence ratio to DMSO, % at 10 µM; K562-ABCB6 porphyrin accumulation, flow cytometry, 1 h; active compounds read low; Q9NP58;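 active = fluorescence ratio to DMSO below 75%, the collection mean minus 3 SD; inconclusive = too few cells collected in the well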;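 also: signal is porphyrin accumulated inside mitochondria; 100% equals median channel fluorescence of DMSO control wells; lower ratio means ABCB6 inhibition with less porphyrin fluorescence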
# Target sequence (Q9NP58 whole entry, looked up): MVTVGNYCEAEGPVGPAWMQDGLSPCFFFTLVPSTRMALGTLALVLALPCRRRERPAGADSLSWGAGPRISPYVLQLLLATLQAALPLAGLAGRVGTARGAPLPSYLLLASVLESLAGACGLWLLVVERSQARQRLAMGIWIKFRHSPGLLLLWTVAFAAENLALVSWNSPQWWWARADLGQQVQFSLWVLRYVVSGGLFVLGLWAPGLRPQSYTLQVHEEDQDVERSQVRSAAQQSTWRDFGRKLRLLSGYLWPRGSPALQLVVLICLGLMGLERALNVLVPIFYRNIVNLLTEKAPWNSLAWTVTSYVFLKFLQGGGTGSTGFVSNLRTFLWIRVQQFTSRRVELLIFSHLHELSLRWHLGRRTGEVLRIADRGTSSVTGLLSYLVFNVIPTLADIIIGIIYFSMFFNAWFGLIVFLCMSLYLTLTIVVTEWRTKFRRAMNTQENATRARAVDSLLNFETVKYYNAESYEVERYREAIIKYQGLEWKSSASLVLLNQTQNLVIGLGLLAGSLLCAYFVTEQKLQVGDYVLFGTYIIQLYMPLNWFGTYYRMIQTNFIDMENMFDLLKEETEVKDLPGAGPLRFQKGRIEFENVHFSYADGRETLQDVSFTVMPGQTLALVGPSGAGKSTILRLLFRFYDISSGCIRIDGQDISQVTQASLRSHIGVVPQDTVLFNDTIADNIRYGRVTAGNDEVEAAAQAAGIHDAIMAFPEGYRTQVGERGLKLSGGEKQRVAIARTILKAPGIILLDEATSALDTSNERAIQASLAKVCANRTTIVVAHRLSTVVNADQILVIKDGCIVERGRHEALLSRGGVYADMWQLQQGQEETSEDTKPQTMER
# SR-BI DiI inh – blocks mouse SR-BI lipid uptake from DiI-HDL; AID 488896; 0.96% of 320,000 active; Q61009; ldlA[mSR-BI] CHO cells, DiI-HDL uptake fluorescence, 3 h; inhibition, % at 12.5 µM;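 active = mean replicate inhibition of at least 70% and a set share of replicates each scoring 70 or more; inconclusive = meets just one of the two criteria; inactive = fails both criteria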;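 also: 0% = median of neutral control wells and 100% = median of positive control wells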
# Active calls of the source: *; ? = inconclusive; · = no result shown. Rows were chosen to be rich in hits. Some 3.9% of all compounds tested hit in one or more screens of this group.
SMILES,HIF activator,SR-BI uptake up,FXN GAA850 act,AHR activator,ABCB6 inh 2,SR-BI DiI inh
CCOC(=O)C1=C(O)/C(=C/c2cn(CC(=O)N3CCCC3)c3ccccc23)SC1=Nc1ccccc1,-0.5,-70.5,5.5,·,87.0,70.5*
Cc1ccc(C)c(/C=N/n2cc(-c3ccccc3)[nH]c2=S)c1,1.0,-29.0,-0.8,61.7*,96.0,29.0
COc1cccc(C(=O)COc2ccc(NC(=O)c3cccs3)cc2)c1,0.2,-43.7,3.0,7.2,97.0,43.7
O=C(Nc1sc2c(c1C(=O)O)CCCC2)c1ccc(F)cc1,0.8,17.7,-1.1,·,103.0,-17.7
Cc1cccnc1Nc1nc(-c2ccccn2)cs1,181.8*,-3.9,-18.1,-5.9,98.0,3.9
COc1ccc(NC(=O)/C(C#N)=C/c2ccc(OCCN3CCOCC3)c(OC)c2)c(OC)c1,0.5,-74.9,-0.1,-2.1,97.0,74.9*
O=C(N/N=C\c1c(O)ccc2ccccc12)c1ccc(S(=O)(=O)N2CCCCC2)cc1,22.6*,-143.1,1.5,4.0,181.0,143.1*
CC(C)(C)C(=O)c1c(N)[nH]c(C(=O)c2ccccc2)c1-c1c(F)cccc1F,·,·,·,·,94.0,·
COc1ccc(N2CCN(C(=O)CNC(=O)c3cn(-c4ccccc4OC)c(=O)c4ccccc34)CC2)cc1,-0.4,-73.6,-0.2,2.3,97.0,73.6*
CC(C)c1ccc(NC(=O)CSc2nc(=O)n(CCN3CCOCC3)c3c2CCC3)cc1,-0.1,3.3,-1.0,6.4,93.0,-3.3
COc1cc(C(=O)COC(=O)c2cc([N+](=O)[O-])ccc2N2CCOCC2)ccc1OC(F)F,0.2,-84.5,1.3,0.2,95.0,84.5*
CCOC(=O)c1ccc(NC(=O)c2nc[nH]c2C(=O)N(CC)CC)cc1,0.4,23.1,1.5,29.6,94.0,-23.1
CN1CCN(C(=O)c2ccccc2N(Cc2ccccc2)S(=O)(=O)c2ccccc2)CC1,0.1,26.2,6.8,0.9,83.0,-26.2
O=c1c2ccccc2nc(-c2ccccc2)n1CCCn1ccnc1,0.0,12.1,-0.2,56.1*,90.0,-12.1
Cc1cc(C)nc(SCC(=O)N2CCc3ccccc32)n1,3.8,-5.2,3.9,72.8*,95.0,5.2
COc1ccc(C)cc1NC(=O)Nc1cnccn1,-0.5,5.5,0.2,57.5*,100.0,-5.5
O=C(Nc1ncc2c(n1)-c1ccccc1CC2)c1ccc(F)cc1,0.0,-5.9,-3.5,64.6*,93.0,5.9
O=C(N/N=C/c1ccc(O)cc1)c1cc(-c2ccc3c(c2)OCO3)n[nH]1,2.2,-12.2,0.1,76.2*,97.0,12.2
O=C(Nc1nc2ccc(F)cc2s1)c1cccc(S(=O)(=O)N2CCc3ccccc32)c1,0.7,-74.3,2.0,25.1,94.0,74.3*
O=C(O)c1cccc(NC(=O)c2ccccc2NC(=O)c2ccccc2F)c1,-1.1,33.3,0.3,4.0,99.0,-33.3
C(=N\Nc1nc(-c2ccccc2)cs1)/c1ccncc1,1.3,-47.4,1.7,60.5*,92.0,47.4
C/C(=N\NC(=O)c1cccc(N/N=C(\C)c2ccccc2)c1)c1ccccc1,·,-79.0,2.0,12.7,101.0,79.0*
CSc1ncc(Cl)c(C(=O)NCc2ccc3c(c2)OCO3)n1,0.1,7.1,1.5,73.7*,109.0,-7.1
COc1cccc(N2CCc3c(C)nc4ccc(Cl)cc4c32)c1,2.7,-17.0,-1.0,·,100.0,17.0
C/C(=N\NC(=O)c1ccccc1O)c1cccc(NC(=O)c2ccccc2)c1,0.9,2.5,2.1,52.6*,98.0,-2.5
SMILES,HIF activator,SR-BI uptake up,FXN GAA850 act,AHR activator,ABCB6 inh 2,SR-BI DiI inh
O=C(CSc1nnc(CCCN2C(=O)c3cccc4cccc(c34)C2=O)n1-c1ccccc1)NCCCO,-2.1,4.4,1.6,-2.0,98.0,-4.4
COc1ccc(Nc2c([N+](=O)[O-])ccc3c2=NC2(CCCCC2)N=3)cc1,-1.1,-86.5,3.8,42.1,118.0,86.5*
C=C(c1cn(C(C)=O)c2ccccc12)c1cn(C(C)=O)c2ccccc12,·,-54.1,0.1,·,107.0,54.1
COc1ccccc1C(=O)NNC(=O)c1ccc(C)cc1,0.9,-6.7,2.6,12.6,101.0,6.7
CCc1nc2ccc(C(=O)NCCN3CCOCC3)cn2c1N(C)Cc1ccc(OC)cc1,·,·,1.3,·,97.0,·
O=C(CSc1nccn1-c1ccc(Cl)cc1)Nc1ccc2c(c1)OCO2,·,-5.5,-1.8,53.2*,93.0,5.5
Cc1onc(-c2ccccc2)c1NC(=O)N(Cc1ccccc1)C(C)C,55.4*,-47.7,2.2,-0.1,98.0,47.7
O=C(/C=C/c1ccncc1)c1ccc2c(c1)OCCO2,0.7,21.6,1.3,5.3,102.0,-21.6
COc1cc2ccccc2cc1C(=O)NCc1ccncc1,-0.4,-35.3,2.5,49.9*,96.0,35.3
O=c1oc2ccccc2cc1-c1cn2cccnc2n1,-0.2,10.2,2.9,15.8,96.0,-10.2
CCN(CC)Cc1c(NC(=O)c2ccccc2)sc(C)c1C,1.2,-6.3,4.1,64.8*,97.0,6.3
COc1cc2c(cc1NC(=O)C(C)Sc1ccc(NC(C)=O)cc1)oc1ccccc12 (centres undefined),-0.2,-58.5,-1.8,31.2,101.0,58.5
Cc1ncc(CO)c(/C=N/NC(=S)Nc2cccc(Cl)c2)c1O,0.6,-5.1,0.1,54.5*,110.0,5.1
O=C(O)c1cc(=O)[nH]c2ccccc12,·,-4.8,-2.6,·,96.0,4.8
O=C(N/N=C/c1ccccn1)c1c[nH]c2ccccc12,4.2,·,1.8,56.9*,99.0,·
NC(=O)C1(Nc2ccc(-c3ccc(Br)cc3)cc2)CCCC1,·,-5.1,3.2,·,96.0,5.1
CCCCn1c(=N)n(CC(=O)c2ccc(Br)s2)c2ccccc21,-2.8,·,-4.6,52.2*,104.0,·
O=C(CSc1nnc(-c2ccc(Cl)cc2)n1Cc1ccco1)c1cccs1,-0.3,-22.9,0.8,87.3*,108.0,22.9
CCOc1ccc(NC(=O)CN(C)C(=O)c2ccccc2OCCOc2ccccc2)cc1OCC,·,-82.1,0.3,2.4,100.0,82.1*
CN(C)CCCNC(=S)N(CCCN(C)C)Cc1cc2cc3c(cc2[nH]c1=O)OCO3,1.1,22.1,1.4,0.3,105.0,-22.1
CCOc1ccccc1NC(=O)c1ccc2c(c1)C(=O)N(CC1CCCO1)C2=O (centres undefined),0.3,-43.9,0.4,73.4*,93.0,43.9
O=C(O)[C@H](Cc1ccccc1)N1C(=O)c2ccncc2C1=O,-0.3,-2.4,-1.1,2.7,96.0,2.4
